Measured values reported in ChEMBL document CHEMBL1828529, “Novel human mPGES-1 inhibitors identified through structure-based virtual screening” (Bioorg Med Chem, 2011).

target: T1, Prostaglandin E synthase (Homo sapiens) (UniProt O14684); experiment: Inhibition of human recombinant microsomal PGES-1 expressed in freestyle 293-f cells assessed as conversion of PGH2 to PGE2 at 10 uM after 15 mins by enzyme immunoassay; type: cell-based
T1 sequence (whole entry): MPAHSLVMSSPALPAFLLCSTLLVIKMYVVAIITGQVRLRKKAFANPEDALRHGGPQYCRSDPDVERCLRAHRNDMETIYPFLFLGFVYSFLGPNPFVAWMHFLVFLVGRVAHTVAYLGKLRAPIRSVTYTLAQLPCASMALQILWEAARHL
In short: (§1)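 Reaction in 0.2 M sodium phosphate pH 7.2 stock with 0.1 M GSH stock. Enzyme and inhibitor preincubated 15 min at room temperature, then started with cold PGH2 (1 μM final) on ice. Stopped after 30 s with SnCl2 in ethanol. PGE2 measured by enzyme immunoassay against an enzyme-free blank.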

In order of rising inhibition:
1. CCN1C(=O)C2Cc3c([nH]c4ccccc34)C(c3ccc(Cl)cc3)N2C1=O (centres undefined)  10%
2. O=[N+]([O-])C(/C=C(\Cl)[N+](=O)[O-])=C(N1CCCCC1)N1CCCCC1  15%
3. CC1CCc2c(sc3ncnc(SC(C)C(=O)O)c23)C1 (centres undefined)  16%
4. O=C(O)CSc1nc2sc3c(c2c(=O)n1Cc1ccccc1)CCCCC3  20%
5. O=[N+]([O-])c1cc2c(c([N+](=O)[O-])c1)Nc1ccccc1N=C2c1ccc(Cl)cc1  26%
6. CC(=O)NC(Cc1ccc(C)cc1)C(=O)NC(Cc1ccc(F)cc1)C(=O)N1CCC(OCc2ccccc2)CC1CCCNC(=N)N (centres undefined)  31%
7. Cc1c(C(=O)O)ccc2c1NC(c1ccc(OCC#N)cc1)C1CC=CC21 (centres undefined)  39%
8. CCOC(=O)Cn1c(=O)c2c(nc3n2CCCN3c2ccc(OCC)cc2)n(C)c1=O  39%
9. CC1(C)C(c2ccc(Cl)cc2)N(O)C2(CCCCC2=O)N1O (centres undefined)  43%
10. N#CCC(=O)N/N=C(\c1nc2ccc(Cl)cc2nc1O)C(O)c1ccc(Cl)cc1 (centres undefined)  50%
11. COCCN(c1ccc(/C=C2\S/C(=N\c3ccccc3)N(C(C)C(=O)O)C2=O)cc1)c1ccccc1OC (centres undefined)  83%

target: T2, Prostaglandin E synthase (Homo sapiens, UniProt O14684); experiment: Inhibition of microsomal PGES
T2 sequence (O14684 whole entry): T1 sequence (whole entry)
In short: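 Compound was preincubated with enzyme for 15 min at room temperature. PGH2 (1 μM final) was added on ice, and the reaction was stopped after 30 s with SnCl2. PGE2 was measured by EIA against an enzyme-free blank.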

In order of falling IC50:
1. CC1=C(CC(=O)O)c2cc(F)ccc2/C1=C\c1ccc([S+](C)[O-])cc1 (centres undefined)  80 µM
2. CS(=O)(=O)Nc1ccc([N+](=O)[O-])cc1OC1CCCCC1 [NS-398]  20 µM

target: T2, Prostaglandin E synthase; experiment: Inhibition of human recombinant microsomal PGES-1 expressed in freestyle 293-f cells assessed as conversion of PGH2 to PGE2 after 15 mins by enzyme immunoassay; type: cell-based; in short: as §1

`COCCN(c1ccc(/C=C2\S/C(=N\c3ccccc3)N(C(C)C(=O)O)C2=O)cc1)c1ccccc1OC` (centres undefined) gave an IC50 of 3.5 µM.
